Results taken from ChEMBL document CHEMBL1649514, “AmpDI is involved in expression of the chromosomal L1 and L2 beta-lactamases of Stenotrophomonas maltophilia” (2009).
Converted amounts (≈) assume the structure as drawn.

What was measured:
Type in all cases: functional
[1] = test system: Stenotrophomonas maltophilia; experiment: Antimicrobial activity against ampD1-, ampD2-deficient Stenotrophomonas maltophilia KJ by twofold serial agar dilution method
Method in brief: (§1)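 MICs by standard twofold serial agar dilution following CLSI guidelines, done in triplicate. Strains were wild-type clinical isolate KJ, which produces L1 and L2 β-lactamases, and its isogenic ampDI, ampDII and ampDI/ampDII deletion mutants. For cefepime, imipenem and meropenem, MICs were instead read from Etest strips per the manufacturer's instructions.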

[2] = test system: Stenotrophomonas maltophilia; experiment: Antimicrobial activity against Stenotrophomonas maltophilia KJ by twofold serial agar dilution method; method in brief: as §1
[3] = test system: Stenotrophomonas maltophilia; experiment: Antimicrobial activity against ampD2-deficient Stenotrophomonas maltophilia KJ by twofold serial agar dilution method; method in brief: as §1
[4] = test system: Stenotrophomonas maltophilia; experiment: Antimicrobial activity against ampD1-deficient Stenotrophomonas maltophilia KJ by twofold serial agar dilution method; method in brief: as §1

Compound	MIC [1]	MIC [2]	MIC [3]	MIC [4]
CO[C@@]1(NC(=O)Cc2cccs2)C(=O)N2C(C(=O)O)=C(COC(N)=O)CS[C@@H]21 [CEFOXITIN]	1020 µg/mL (≈ 2400 µM)	1020 µg/mL (≈ 2400 µM)	1020 µg/mL (≈ 2400 µM)	1020 µg/mL (≈ 2400 µM)
C[C@@H](O)[C@H]1C(=O)N2C(C(=O)O)=C(S[C@@H]3CN[C@H](C(=O)N(C)C)C3)[C@H](C)[C@H]12 [MEROPENEM]	> 32 µg/mL	> 32 µg/mL	> 32 µg/mL	> 32 µg/mL
CC1(C)S[C@@H]2[C@H](NC(=O)C(C(=O)O)c3ccccc3)C(=O)N2[C@H]1C(=O)O (stereo partly specified) [CARBENICILLIN]	1020 µg/mL (≈ 2710 µM)	1020 µg/mL (≈ 2710 µM)	1020 µg/mL (≈ 2710 µM)	1020 µg/mL (≈ 2710 µM)
CCN1CCN(C(=O)N[C@@H](C(=O)N[C@@H]2C(=O)N3[C@@H]2SC(C)(C)[C@@H]3C(=O)O)c2ccccc2)C(=O)C1=O [PIPERACILLIN]	1020 µg/mL (≈ 1980 µM)	1020 µg/mL (≈ 1980 µM)	1020 µg/mL (≈ 1980 µM)	1020 µg/mL (≈ 1980 µM)
C[C@H]1[C@H](NC(=O)/C(=N\OC(C)(C)C(=O)O)c2csc(N)n2)C(=O)N1S(=O)(=O)O [AZTREONAM]	> 2050 µg/mL	> 2050 µg/mL	> 2050 µg/mL	> 2050 µg/mL

Second part, the molecule after the results:

MIC [1]	MIC [2]	MIC [3]	MIC [4]	Compound
2050 µg/mL (≈ 4830 µM)	2050 µg/mL (≈ 4830 µM)	2050 µg/mL (≈ 4830 µM)	2050 µg/mL (≈ 4830 µM)	CO/N=C(\C(=O)N[C@@H]1C(=O)N2C(C(=O)O)=C(COC(N)=O)CS[C@H]12)c1ccco1 [CEFUROXIME]
96 µg/mL (≈ 200 µM)	64 µg/mL (≈ 133 µM)	64 µg/mL (≈ 133 µM)	96 µg/mL (≈ 200 µM)	CO/N=C(\C(=O)N[C@@H]1C(=O)N2C(C(=O)[O-])=C(C[N+]3(C)CCCC3)CS[C@H]12)c1csc(N)n1 [CEFEPIME]
> 32 µg/mL	> 32 µg/mL	> 32 µg/mL	> 32 µg/mL	C[C@@H](O)[C@H]1C(=O)N2C(C(=O)O)=C(SCCNC=N)C[C@H]12 [IMIPENEM ANHYDROUS]
256 µg/mL (≈ 462 µM)	256 µg/mL (≈ 462 µM)	256 µg/mL (≈ 462 µM)	256 µg/mL (≈ 462 µM)	CO/N=C(\C(=O)N[C@@H]1C(=O)N2C(C(=O)O)=C(CSc3nc(=O)c(O)nn3C)CS[C@H]12)c1csc(N)n1 [CEFTRIAXONE]
